Data as given in ChEMBL document CHEMBL1144557, “The novel C-5 aryl, alkenyl, and alkynyl substituted uracil derivatives of L-ascorbic acid: synthesis, cytostatic, and antiviral activity evaluations” (Bioorg Med Chem, 2007).
Values after ≈ are worked out from the molar mass of the structure shown.

Columns and labels:
Punta Toro virus = assay: Antiviral activity against Punta Toro virus-induced cytopathogenicity in Vero cells; format: functional
Coxsackievirus B4 = assay: Antiviral activity against Coxsackie virus B4-induced cytopathogenicity in Vero cells; format: functional; conditions: Enterovirus B
Human alphaherpesvirus 2 = assay: Antiviral activity against HSV2 G-induced cytopathogenicity in E6SM cells; format: functional; conditions: Human alphaherpesvirus 2, G
WI-38 = assay: Antiproliferative activity against human WI38 cells after 72 hrs by MTT assay; format: functional, cell-based; conditions: WI-38, 72 h
Method in brief: (§1)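 Monolayers grown in DMEM with 10% FBS, 2 mM L-glutamine and penicillin/streptomycin at 37 °C, 5% CO2. Seeded at 1 × 10⁴–3 × 10⁴ cells/mL on day 0. Compounds from 0.04 M DMSO stocks added at five 10-fold dilutions (10⁻⁸–10⁻⁴ M final), with matched DMSO controls, for 72 h. MTT added for 4 h, formazan dissolved in DMSO, absorbance read at 570 nm. Percentage growth calculated against time-zero and untreated OD. IC50 is 50% inhibition of proliferation.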

CCRF-CEM = assay: Antiproliferative activity against human CEM cells; format: functional, cell-based
Method in brief: (§2)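 Suspension cells seeded at 50 × 10³ cells/well with a range of test compound concentrations. Cell number counted with a Coulter counter after 2 days (L1210) or 3 days (Molt4/C8, CEM). IC50 is the concentration that cuts cell growth by 50% versus untreated controls, read from plots of cell number (% of control) against concentration.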

Human alphaherpesvirus 1 [1] = assay: Antiviral activity against HSV1 TK- KOS ACV-induced cytopathogenicity in E6SM cells; format: functional; conditions: Human alphaherpesvirus 1, KOS
SW-620 = assay: Antiproliferative activity against human SW620 cells after 72 hrs by MTT assay; format: functional, cell-based; conditions: SW-620, 72 h; method in brief: as §1
[2] = Antiproliferative activity against human Molt4/C8 cells; format: functional, cell-based; conditions: MOLT-4; method in brief: as §2
HEp-2 = assay: Antiproliferative activity against human Hep2 cells after 72 hrs by MTT assay; format: functional, cell-based; conditions: HEp-2, 72 h; method in brief: as §1
[3] = Cytotoxicity against E6SM cells; format: cell-based; conditions: human
Method in brief: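 Cells seeded at 5 × 10³ cells/well and exposed to medium containing a range of test compound concentrations. After 3 days at 37 °C, cell morphology examined microscopically. Reported as minimum cytotoxic concentration (MCC), the concentration causing a microscopically detectable alteration of normal cell morphology.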

HeLa = assay: Antiproliferative activity against human HeLa cells after 72 hrs by MTT assay; format: functional, cell-based; method in brief: as §1
MCF7 = assay: Antiproliferative activity against human MCF7 cells after 72 hrs by MTT assay; format: functional, cell-based; conditions: MCF7, 72 h; method in brief: as §1
L1210 = assay: Antiproliferative activity against mouse L1210 cells; format: functional, cell-based; method in brief: as §2
Human alphaherpesvirus 1 [4] = assay: Antiviral activity against HSV1 KOS-induced cytopathogenicity in E6SM cells; format: functional; conditions: Human alphaherpesvirus 1, KOS
MIA PaCa-2 = assay: Antiproliferative activity against human MiaPaCa2 cells after 72 hrs by MTT assay; format: functional, cell-based; method in brief: as §1
[5] = tested on: Vesicular stomatitis virus; assay: Antiviral activity against in Vesicular stomatitis virus- induced cytopathogenicity in HeLa cells; format: functional
Sindbis virus = assay: Antiviral activity against Sindbis virus-induced cytopathogenicity in Vero cells; format: functional
[6] = tested on: Vesicular stomatitis virus; assay: Antiviral activity against in Vesicular stomatitis virus-induced cytopathogenicity in E6SM cells; format: functional
[7] = Homo sapiens, MIA PaCa-2, 72 h, read-out: IC50

SMILES	MIC (Punta Toro virus)	MIC (Coxsackievirus B4)	MIC (Human alphaherpesvirus 2)	IC50 (WI-38)	IC50 (CCRF-CEM)	MIC (Human alphaherpesvirus 1 [1])	IC50 (SW-620)	IC50 [2]	IC50 (HEp-2)	MCC ([3]; read-out: MCC)	IC50 (HeLa)	IC50 (MCF7)	IC50 (L1210)	MIC (Human alphaherpesvirus 1 [4])	IC50 (MIA PaCa-2; [7])	MIC [5]	MIC (Sindbis virus)	MIC [6]	IC50 (MIA PaCa-2; mia paca-2)	MCC ([3]; read-out: MIC)
O=C1O/C(=C(\Br)Cn2c(Br)c(/C=C/Br)c(=O)[nH]c2=O)C(OCc2ccccc2)=C1OCc1ccccc1	> 116 µM	> 116 µM	> 116 µM	49 µM	91 µM	> 116 µM	≥ 100 µM	110 µM	22 µM	578 µM	22 µM	15 µM	32 µM	> 116 µM	20 µM	> 116 µM	> 116 µM	> 116 µM	–	–
CC#Cc1cn(C/C=C2\OC(=O)C(OCc3ccccc3)=C2OCc2ccccc2)c(=O)[nH]c1=O	> 1.6 µM	1.6 µM (≈ 0.753 µg/mL)	> 0.4 µM	0.2 µM	0.77 µM	> 0.4 µM	0.3 µM	0.78 µM	0.7 µM	2 µM	0.2 µM	0.2 µM	0.47 µM	> 0.4 µM	–	1.6 µM (≈ 0.753 µg/mL)	1.6 µM (≈ 0.753 µg/mL)	> 0.4 µM	0.5 µM	–
O=C1O/C(=C\Cn2cc(-c3ccc(Cl)o3)c(=O)[nH]c2=O)C(OCc2ccccc2)=C1OCc1ccccc1	> 150 µM	> 150 µM	> 150 µM	> 100 µM	162 µM	> 150 µM	> 100 µM	158 µM	> 100 µM	752 µM	≥ 100 µM	≥ 100 µM	165 µM	> 150 µM	≥ 100 µM	> 150 µM	> 150 µM	150 µM (≈ 79.9 µg/mL)	–	–
C=Cc1cn(C/C=C2\OC(=O)C(O)=C2O)c(=O)[nH]c1=O	> 29 µM	> 29 µM	> 144 µM	36 µM	284 µM	> 144 µM	> 100 µM	309 µM	46 µM	720 µM	40 µM	36 µM	309 µM	> 144 µM	≥ 100 µM	> 120 µM	> 29 µM	> 144 µM	–	–
O=C1O/C(=C\Cn2cc(/C=C/Br)c(=O)[nH]c2=O)C(OCc2ccccc2)=C1OCc1ccccc1	> 150 µM	> 150 µM	> 150 µM	38 µM	233 µM	> 150 µM	> 100 µM	≥ 200 µM	40 µM	746 µM	45 µM	40 µM	196 µM	> 150 µM	> 100 µM	> 150 µM	> 150 µM	150 µM (≈ 80.6 µg/mL)	–	–
C=CCc1cn(C/C=C2\OC(=O)C(OCc3ccccc3)=C2OCc2ccccc2)c(=O)[nH]c1=O	> 40 µM	24 µM (≈ 11.3 µg/mL)	> 8 µM	10.4 µM	20 µM	> 8 µM	2.7 µM	20 µM	4.7 µM	40 µM	2.9 µM	4.7 µM	20 µM	> 8 µM	5 µM	24 µM (≈ 11.3 µg/mL)	24 µM (≈ 11.3 µg/mL)	> 8 µM	–	–
O=C1O/C(=C\Cn2cc(-c3ccco3)c(=O)[nH]c2=O)C(OCc2ccccc2)=C1OCc1ccccc1	> 6.4 µM	> 6.4 µM	> 6.4 µM	1.8 µM	7 µM	> 6.4 µM	2.4 µM	6.6 µM	2.2 µM	32 µM	2 µM	2 µM	6.8 µM	> 6.4 µM	1.6 µM	> 6.4 µM	> 6.4 µM	> 6.4 µM	–	–
O=C1O/C(=C\Cn2cc(-c3ccc(Br)o3)c(=O)[nH]c2=O)C(OCc2ccccc2)=C1OCc1ccccc1	> 70 µM	> 70 µM	> 70 µM	16 µM	134 µM	> 70 µM	49 µM	125 µM	28 µM	347 µM	24 µM	29 µM	115 µM	> 70 µM	27 µM	70 µM (≈ 40.4 µg/mL)	> 70 µM	70 µM (≈ 40.4 µg/mL)	–	–
C=C=Cc1cn(C/C=C2\OC(=O)C(OCc3ccccc3)=C2OCc2ccccc2)c(=O)[nH]c1=O	> 200 µM	> 200 µM	> 8 µM	> 100 µM	> 250 µM	> 8 µM	> 100 µM	> 250 µM	> 100 µM	40 µM	> 100 µM	77 µM	> 250 µM	> 8 µM	> 100 µM	> 40 µM	> 200 µM	8 µM (≈ 3.76 µg/mL)	–	–
Nc1ncnc2c1ncn2C[C@H](O)CO [(S)-DHPA]	300 µM (≈ 62.8 µg/mL)	> 500 µM	–	–	–	–	–	–	–	–	–	–	–	–	–	> 500 µM	> 500 µM	–	–	–
Nc1nc2c(ncn2COCCO)c(=O)[nH]1 [ACYCLOVIR]	–	–	0.8 µM (≈ 0.18 µg/mL)	–	–	60 µM (≈ 13.5 µg/mL)	–	–	–	–	–	–	–	0.48 µM (≈ 0.108 µg/mL)	–	–	–	> 500 µM	–	> 500 µM
O=c1[nH]c(=O)n([C@H]2C[C@H](O)[C@@H](CO)O2)cc1/C=C/Br [BRIVUDINE]	> 500 µM	> 500 µM	300 µM (≈ 99.9 µg/mL)	–	–	300 µM (≈ 99.9 µg/mL)	–	–	–	–	–	–	–	0.48 µM (≈ 0.16 µg/mL)	–	> 500 µM	> 500 µM	> 500 µM	–	> 500 µM
Nc1nc2c(ncn2COC(CO)CO)c(=O)[nH]1 [GANCICLOVIR]	–	–	0.096 µM (≈ 0.0245 µg/mL)	–	–	0.8 µM (≈ 0.204 µg/mL)	–	–	–	–	–	–	–	0.096 µM (≈ 0.0245 µg/mL)	–	–	–	> 100 µM	–	> 100 µM
NC(=O)c1ncn([C@@H]2O[C@H](CO)[C@@H](O)[C@H]2O)n1 [RIBAVIRIN]	300 µM (≈ 73.3 µg/mL)	> 500 µM	300 µM (≈ 73.3 µg/mL)	–	–	500 µM (≈ 122 µg/mL)	–	–	–	–	–	–	–	500 µM (≈ 122 µg/mL)	–	100 µM (≈ 24.4 µg/mL)	100 µM (≈ 24.4 µg/mL)	> 500 µM	–	> 500 µM
